Test results reported in PubChem BioAssay.
Activity calls are given as the source filed them.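 The calls were made as follows, unless noted: active = duplicate-averaged activation above buffer control mean plus 5 SD of those controls; inactive = the rest.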

Key:
[1] = thallium flux activation in parental CHO cells, counter-screen for KCNQ1 potentiator project (AID 493006); conditions: parental CHO-K1 cells, FluxOR thallium flux, at 10 µM; active compounds read high
Summary of the method: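 Assay system: Untransfected host CHO-K1 cells with FluxOR thallium dye | Probe or stimulus: Potassium/thallium depolarization pulse | Schedule: Overnight 37 °C plating, 90 min RT dye, 20 min compound | Detection: Kinetic thallium-flux fluorescence | Read-out: Max-minus-min fluorescence over baseline, percent of buffer-to-R-L3 span | Benchmarks: Low control buffer, high control R-L3 activator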

[2] = target: Potassium voltage-gated channel subfamily KQT member 1 (Homo sapiens) (UniProt P51787); test: KCNQ1 potassium channel potentiators, confirmation, FluxOR thallium flux, CHO cells, duplicates (AID 493007;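 active = potentiation averaged over duplicate wells exceeding buffer-only control mean by more than 3 SD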;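 as to outcome: cells depolarized by a potassium plus thallium sulfate stimulus after compound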); conditions: KCNQ1 cell line, FluxOR thallium flux fluorescence, at 10 µM; active compounds read high, % of reference activator effect, buffer zero
Chain of Potassium voltage-gated channel subfamily KQT member 1 (Homo sapiens) (P51787 whole entry, looked up): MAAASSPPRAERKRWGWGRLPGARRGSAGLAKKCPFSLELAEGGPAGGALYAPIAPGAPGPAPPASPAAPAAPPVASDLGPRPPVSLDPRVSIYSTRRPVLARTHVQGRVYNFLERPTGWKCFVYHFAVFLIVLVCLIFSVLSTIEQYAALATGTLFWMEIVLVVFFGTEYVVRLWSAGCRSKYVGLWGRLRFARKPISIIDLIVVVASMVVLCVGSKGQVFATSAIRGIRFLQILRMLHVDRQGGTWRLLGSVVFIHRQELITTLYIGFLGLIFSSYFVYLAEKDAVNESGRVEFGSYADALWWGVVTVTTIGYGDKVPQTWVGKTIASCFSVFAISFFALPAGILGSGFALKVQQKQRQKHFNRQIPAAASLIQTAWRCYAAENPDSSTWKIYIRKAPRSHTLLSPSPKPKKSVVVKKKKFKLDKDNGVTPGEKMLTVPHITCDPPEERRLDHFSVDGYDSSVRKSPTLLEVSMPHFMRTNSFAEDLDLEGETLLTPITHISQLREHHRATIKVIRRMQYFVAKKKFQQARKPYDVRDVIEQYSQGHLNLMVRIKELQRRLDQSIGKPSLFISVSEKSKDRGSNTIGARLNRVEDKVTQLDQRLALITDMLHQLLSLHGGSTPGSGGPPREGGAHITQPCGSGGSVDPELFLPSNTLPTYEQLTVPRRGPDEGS
Summary of the method: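 Material: KCNQ1-expressing CHO cell line; Incubation: FluxOR dye loading 90 min, compound exposure 20 min, room temperature; Detection: FluxOR Tl+ flux fluorescence, 10 s baseline plus 110 s recording; Read-out: percent activation between buffer and R-L3 responses; Control set: buffer-only wells as 0% and R-L3 activator as 100%; Replication: duplicate wells per compound.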

[3] = target: Potassium voltage-gated channel subfamily KQT member 2 (Rattus norvegicus) (UniProt O88943); test: rat KCNQ2 channel potentiation, selectivity assay for KCNQ1 potentiator project, KCNQ2-CHO-K1 cells (AID 493009;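 active = mean duplicate potentiation above the buffer control mean plus 5 SD of buffer wells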;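 also: assay conditions were tuned for KCNQ1 rather than KCNQ2 modulators; signal is max minus min fluorescence divided by baseline after thallium stimulus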); conditions: FluxOR thallium flux fluorescence, at 10 µM; active compounds read high, scaled: buffer 0, activator control 100
Chain of Potassium voltage-gated channel subfamily KQT member 2 (Rattus norvegicus) (O88943 whole entry, looked up): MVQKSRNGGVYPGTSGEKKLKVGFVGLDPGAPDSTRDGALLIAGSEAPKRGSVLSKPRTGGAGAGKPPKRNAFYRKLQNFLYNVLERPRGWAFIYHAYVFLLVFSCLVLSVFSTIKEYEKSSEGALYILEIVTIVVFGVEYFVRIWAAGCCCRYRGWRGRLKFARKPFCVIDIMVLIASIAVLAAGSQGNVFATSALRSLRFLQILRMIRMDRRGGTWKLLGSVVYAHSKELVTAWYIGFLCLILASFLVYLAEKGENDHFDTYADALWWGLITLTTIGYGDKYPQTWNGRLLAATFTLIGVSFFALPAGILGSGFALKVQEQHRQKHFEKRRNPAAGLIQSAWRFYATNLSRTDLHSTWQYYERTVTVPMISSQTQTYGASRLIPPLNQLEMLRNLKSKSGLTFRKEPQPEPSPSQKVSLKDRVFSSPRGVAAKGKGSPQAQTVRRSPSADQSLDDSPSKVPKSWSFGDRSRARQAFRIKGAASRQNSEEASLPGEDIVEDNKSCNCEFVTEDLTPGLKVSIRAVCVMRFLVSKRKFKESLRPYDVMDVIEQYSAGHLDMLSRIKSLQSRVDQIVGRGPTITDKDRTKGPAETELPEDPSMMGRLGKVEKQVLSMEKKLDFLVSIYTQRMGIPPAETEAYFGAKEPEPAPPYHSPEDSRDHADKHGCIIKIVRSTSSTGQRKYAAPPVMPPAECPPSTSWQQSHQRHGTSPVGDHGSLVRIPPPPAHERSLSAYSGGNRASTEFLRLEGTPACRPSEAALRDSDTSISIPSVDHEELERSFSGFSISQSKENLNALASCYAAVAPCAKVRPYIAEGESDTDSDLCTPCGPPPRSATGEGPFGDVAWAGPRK

[4] = target: Potassium voltage-gated channel subfamily KQT member 1 (Homo sapiens) (UniProt P51787); test: KCNQ1 channel current potentiators, confirmation, orthogonal assay for KCNQ1 potentiator project, IonWorks patch clamp, KCNQ1-CHO cells (AID 493184;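 active = current rise at least 3 SD above the untreated control mean in each of two repeat wells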); conditions: automated patch clamp current, at 10 µM; active compounds read high
Summary of the method: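 assay system = KCNQ1-expressing CHO cells | medium = external bath solution at pH 7.4 | probe or stimulus = 2,000 ms depolarization, -90 to +40 mV | compound dosing = 10 µM final, single point | measured by = automated voltage clamp, amphotericin B perforated patch | measure = percent current increase versus pre-compound level | replication = duplicates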

O=c1c2ccc(Cl)cc2[nH]c(=S)n1CCC1=CCCCC1
activation [1]: 156% (active) | potentiation [2]: 48.5% (active) | potentiation [3]: 166% (active) | outcome [4]: inactive

COc1ccc(OC)c(NC(=O)C(=O)NNC(=O)C23CC4CC(CC(C4)C2)C3)c1
activation [1]: 404% (active) | potentiation [2]: 244% (active) | potentiation [3]: 463% (active) | outcome [4]: inactive

O=C(NC(=S)N1CCCc2ccccc21)c1ccccc1
outcome [1]: inactive | outcome [2]: inactive | potentiation [3]: 148% (active) | outcome [4]: inactive

Cc1ccc(-c2n[nH]c(=S)nc2-c2ccc(C)cc2)cc1
activation [1]: 160% (active) | potentiation [2]: 32% (active) | potentiation [3]: 159% (active) | outcome [4]: inactive

S=c1nc2ccccc2c2nc(-c3ccccc3)[nH]n12
outcome [1]: inactive | outcome [2]: inactive | outcome [3]: inactive | outcome [4]: inactive

CCOc1ccc(C(=O)C(CCC(CN(C)C)C(=O)c2ccc(OCC)cc2)CN(C)C)cc1 (stereo not given)
outcome [1]: inactive | potentiation [2]: 34.5% (active) | potentiation [3]: 152% (active) | outcome [4]: inactive

O=C(NC(=S)N1CCN(Cc2ccc3c(c2)OCO3)CC1)c1cccc(Br)c1
activation [1]: 314% (active) | potentiation [2]: 123% (active) | potentiation [3]: 349% (active) | outcome [4]: inactive

O=C(NC(=S)N1CCN(C/C=C/c2ccccc2)CC1)c1ccc(F)cc1
activation [1]: 190% (active) | potentiation [2]: 74% (active) | potentiation [3]: 260% (active) | outcome [4]: inactive

O=C1c2cccc3cccc(c23)C(=O)N1c1cccc(O)c1
outcome [1]: inactive | outcome [2]: inactive | outcome [3]: inactive | outcome [4]: inactive

O=C1NN(c2ccccc2)C(=O)/C1=C\c1cccc(OC(=O)c2cccs2)c1
activation [1]: 187% (active) | potentiation [2]: 61.5% (active) | potentiation [3]: 202% (active) | outcome [4]: inactive

O=c1sc(N2CCN(c3ccccc3F)CC2)nc2ccsc12
outcome [1]: inactive | outcome [2]: inactive | outcome [3]: inactive | outcome [4]: inactive

COc1ccc(CN(C)C(=O)c2ccc3ccccc3n2)cc1F
outcome [1]: inactive | outcome [2]: inactive | outcome [3]: inactive | outcome [4]: inactive

O=C(NNc1nc2c(F)cc(F)cc2s1)c1ccccc1
outcome [1]: inactive | outcome [2]: inactive | outcome [3]: inactive | outcome [4]: inactive

O=Cc1ccccc1OCCCOc1cccc2cccnc12
outcome [1]: inactive | outcome [2]: inactive | outcome [3]: inactive | outcome [4]: inactive

CSc1nccc(-c2nn(-c3ccc(C)cc3)ccc2=O)n1
outcome [1]: inactive | outcome [2]: inactive | outcome [3]: inactive | outcome [4]: inactive

CC1CCN(C(=S)NC(=O)c2ccc(C(C)(C)C)cc2)CC1
activation [1]: 165% (active) | potentiation [2]: 85.5% (active) | potentiation [3]: 284% (active) | outcome [4]: inactive

CCOC(=O)c1ccc(N2C(=O)c3n[nH]c(C)c3C2c2ccccn2)cc1 (stereo not given)
outcome [1]: inactive | outcome [2]: inactive | outcome [3]: inactive | outcome [4]: inactive

O=c1cc(-c2ccccc2)cc(-c2ccccc2)n1O
activation [1]: 254% (active) | potentiation [2]: 87.5% (active) | potentiation [3]: 322% (active) | outcome [4]: inactive

COc1ccccc1OCCc1nnc(N)s1
outcome [1]: inactive | outcome [2]: inactive | outcome [3]: inactive | outcome [4]: inactive

Cn1c(=O)c2c(SC3CCCC3)nc(C3CC3)nc2n(C)c1=O
outcome [1]: inactive | outcome [2]: inactive | outcome [3]: inactive | outcome [4]: inactive

CCN=C1SC(CC(=O)Nc2ccccc2OCC)C(=O)N1CC (stereo not given)
outcome [1]: inactive | outcome [2]: inactive | outcome [3]: inactive | outcome [4]: inactive

Cc1ccc(C(=O)OCC(=O)Nc2sc3c(c2C#N)CCCC3)cc1NC(=O)c1ccco1
outcome [1]: inactive | outcome [2]: inactive | outcome [3]: inactive | outcome [4]: inactive

CC(=O)c1cc2c(cc1NC(=O)CN1Cc3ccccc3C1=O)OCO2
outcome [1]: inactive | outcome [2]: inactive | outcome [3]: inactive | outcome [4]: inactive

CC1CN(S(=O)(=O)c2ccc(Cl)c(C(F)(F)F)c2)CC(C)O1 (stereo not given)
outcome [1]: inactive | outcome [2]: inactive | outcome [3]: inactive | outcome [4]: inactive

CCCCn1c(N)c(N(CC)C(=O)CSCc2c(C)noc2C)c(=O)[nH]c1=O
outcome [1]: inactive | outcome [2]: inactive | outcome [3]: inactive | outcome [4]: inactive

O=C(N/N=C/c1ccccn1)c1sc2ccccc2c1Cl
activation [1]: 156% (active) | potentiation [2]: 41% (active) | potentiation [3]: 207% (active) | outcome [4]: inactive

CCOC(=O)Cn1c(=N)n(CCOc2ccc(Br)cc2)c2ccccc21
outcome [1]: inactive | outcome [2]: inactive | outcome [3]: inactive | outcome [4]: inactive

COc1ccc(C(=O)c2cc([N+](=O)[O-])ccc2N2CCOCC2)cc1
outcome [1]: inactive | outcome [2]: inactive | outcome [3]: inactive | outcome [4]: inactive

Cc1ccc(-n2c(C)cc(/C=N/NC(=O)CC3(C)OCCO3)c2C)c(C)c1
outcome [1]: inactive | outcome [2]: inactive | outcome [3]: inactive | outcome [4]: inactive

CN1CCN(C(=O)/C(=C/c2ccccc2)c2ccccc2)CC1
outcome [1]: inactive | outcome [2]: inactive | outcome [3]: inactive | outcome [4]: inactive

CC(C)NC(=O)C1CCN(c2ccc(S(=O)(=O)N3CCOCC3)cc2Cl)CC1
outcome [1]: inactive | outcome [2]: inactive | outcome [3]: inactive | outcome [4]: inactive

Cc1cccc(/C=N/n2c(COc3ccccc3)n[nH]c2=S)c1
outcome [1]: inactive | potentiation [2]: 60.5% (active) | potentiation [3]: 142% (active) | outcome [4]: inactive

CCOc1ccc(S(=O)(=O)Nc2cc(OC)ccc2OC)cc1
outcome [1]: inactive | outcome [2]: inactive | outcome [3]: inactive | outcome [4]: inactive

Nc1ccc(C2(c3ccc(N)cc3)OC(=O)c3ccccc32)cc1
outcome [1]: inactive | outcome [2]: inactive | outcome [3]: inactive | outcome [4]: inactive

Cc1ccc(S(=O)(=O)NN2C(=O)/C(=C/c3cccs3)SC2=S)cc1
activation [1]: 163% (active) | potentiation [2]: 22.5% (active) | potentiation [3]: 159% (active) | outcome [4]: inactive

O=C(COc1ccccc1F)Nc1c2c(nn1-c1ccccc1)CS(=O)(=O)C2
outcome [1]: inactive | outcome [2]: inactive | outcome [3]: inactive | outcome [4]: inactive

N#Cc1ccc(-c2nc3cc(Cl)ccc3c(=O)n2O)cc1
activation [1]: 189% (active) | potentiation [2]: 29.5% (active) | potentiation [3]: 176% (active) | outcome [4]: inactive

CC(C)C(=O)Nc1c(-c2ccccc2F)c(=O)c2ccccc2n1C
outcome [1]: inactive | outcome [2]: inactive | outcome [3]: inactive | outcome [4]: inactive

O=C(NC(=S)Nc1cccnc1)c1cc2ccccc2o1
activation [1]: 184% (active) | potentiation [2]: 35% (active) | potentiation [3]: 182% (active) | outcome [4]: inactive

Cn1ncc2c(O/N=C(\N)c3ccc(C(C)(C)C)cc3)ncnc21
outcome [1]: inactive | outcome [2]: inactive | outcome [3]: inactive | outcome [4]: inactive

Cc1cccc(C(=O)NC(=S)N2CCc3ccccc3C2)c1
activation [1]: 197% (active) | potentiation [2]: 99% (active) | potentiation [3]: 256% (active) | outcome [4]: inactive

O=C(Nc1cccc(NC(=O)c2c(F)cccc2F)n1)c1c(F)cccc1F
outcome [1]: inactive | outcome [2]: inactive | outcome [3]: inactive | outcome [4]: inactive

O=C(CNC(=O)c1sc2ccccc2c1Cl)OCc1ccccc1
outcome [1]: inactive | outcome [2]: inactive | outcome [3]: inactive | outcome [4]: inactive

CCc1ccccc1NC(=O)C1CCN(C(=O)N2CCOc3ccccc32)CC1
outcome [1]: inactive | outcome [2]: inactive | outcome [3]: inactive | outcome [4]: inactive

CCn1nc(C)c(NC(=O)c2cnn3c(C(F)F)cc(-c4ccccc4)nc23)c1C
outcome [1]: inactive | outcome [2]: inactive | outcome [3]: inactive | outcome [4]: inactive

CC(C)n1c(O)c(N=NC(=O)C2COc3ccccc3O2)c2ccccc21 (stereo not given)
activation [1]: 234% (active) | potentiation [2]: 66.5% (active) | potentiation [3]: 208% (active) | outcome [4]: inactive

O=C(NNc1ncc(C(F)(F)F)cc1Cl)c1c(Cl)cccc1Cl
outcome [1]: inactive | outcome [2]: inactive | outcome [3]: inactive | outcome [4]: inactive

CCOc1ccc2nc(N3C(=O)/C(=C/c4ccccc4)NC3=S)sc2c1
activation [1]: 442% (active) | potentiation [2]: 367% (active) | potentiation [3]: 700% (active) | outcome [4]: inactive

O=C(NC(=S)Nc1nc2ccc(F)cc2s1)c1ccco1
activation [1]: 282% (active) | potentiation [2]: 132% (active) | potentiation [3]: 331% (active) | outcome [4]: inactive

CCOC(=O)C1(CC2CCCCO2)CCN(Cc2cc3ccccc3[nH]2)CC1 (stereo not given)
outcome [1]: inactive | outcome [2]: inactive | outcome [3]: inactive | outcome [4]: inactive

O=C(NC(=S)NC1CCCCC1)c1ccc(Cl)cc1
activation [1]: 202% (active) | potentiation [2]: 262% (active) | potentiation [3]: 390% (active) | outcome [4]: inactive

CCC1(C)Cc2c(sc3nc(SC)[nH]c(=S)c23)CO1 (stereo not given)
activation [1]: 550% (active) | potentiation [2]: 194% (active) | potentiation [3]: 534% (active) | outcome [4]: inactive

O=C(NC(=S)Nc1ccccc1Cl)c1ccco1
activation [1]: 140% (active) | outcome [2]: inactive | potentiation [3]: 146% (active) | outcome [4]: inactive

COC(=O)C1CCCN1C(=O)COc1ccc(Cl)cc1Br (stereo not given)
activation [1]: 152% (active) | outcome [2]: inactive | potentiation [3]: 158% (active) | outcome [4]: inactive

Cc1ccc(OCC(=O)NC(=S)Nc2ccc(Br)cn2)cc1
outcome [1]: inactive | potentiation [2]: 19.5% (active) | outcome [3]: inactive | outcome [4]: inactive

Cc1nc(NCc2cccnc2)c2c3c(sc2n1)CC(C)CC3 (stereo not given)
activation [1]: 299% (active) | potentiation [2]: 118% (active) | potentiation [3]: 352% (active) | outcome [4]: inactive

COc1cc(OC)cc(C(=O)NNC(=O)C(=O)Nc2cc(OC)c(Cl)cc2OC)c1
activation [1]: 202% (active) | potentiation [2]: 64% (active) | potentiation [3]: 213% (active) | outcome [4]: inactive

Cc1ccc(O)c(C(=O)CC(=O)c2cccc(F)c2)c1
outcome [1]: inactive | potentiation [2]: 24% (active) | potentiation [3]: 159% (active) | outcome [4]: inactive

O=C(O)CCSc1ncnc2sc(-c3ccccc3)cc12
activation [1]: 180% (active) | potentiation [2]: 89.5% (active) | potentiation [3]: 220% (active) | outcome [4]: inactive

CCCn1c(=S)[nH]c2ccc(C(F)(F)F)cc21
activation [1]: 158% (active) | outcome [2]: inactive | outcome [3]: inactive | outcome [4]: inactive
